Results: PMC6381215 (Pharmacology Research & Perspectives, 2019)
Values belong to the molecule of their own block, whether it stands above or below them.

How the values were obtained:
[1] = biological target: NMDA receptor (ion-channel / PCP site), rat forebrain membranes; assay: enhancement of [3H]MK-[…]) binding; conditions: 5 mM Tris-HCl pH 7.4, 25 °C, 20 h
[2] = system: Sigma (1 and 2); assay: radioligand competition; conditions: read-out: IC50 (M) ^a; non-selective sigma 1 and 2
Procedure, shortened: (§1)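 Outsourced radioligand competition binding panel of receptors, transporters and ion channels. Primary screen used a single 10 μmol L−1 concentration of test compound to give % inhibition of control specific binding. […] IC50 and Hill coefficient were obtained by non-linear regression.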

[3] = system: Na+ channel (site 2); assay: radioligand competition; conditions: read-out: IC50 (M) ^a
Procedure, shortened: as §1

[4] = system: Ca2+ channel (L, verapamil site); assay: radioligand competition; conditions: read-out: IC50 (M) ^a
Procedure, shortened: as §1

EC50 ([1]; agonist (glutamate) site, no added glycine): 200 ± 10 nM
SMILES: N[C@@H](CCC(=O)O)C(=O)O [L-glutamate]

EC50 ([1]; co-agonist (glycine) site, no added glutamate): 1050 ± 500 nM
SMILES: NCC(=O)O [glycine]

IC50 [2]: 2.2e-06 M
IC50 [3]: 3.9e-06 M
IC50 [4]: 2.2e-06 M
SMILES: COc1cccc(N(C)C(=N)Nc2cc(SC)ccc2Cl)c1 [GMOM, N‐(2‐chloro‐5‐thiomethylphenyl)‐N′‐(3‐methoxyphenyl)‐N′‐methylguanidine]
